Biological target: Cannabinoid receptor 2 (Homo sapiens, UniProt P34972)
Assay: Agonist activity at human recombinant CB2 receptor expressed in HEK293 cells coexpressing Galphaq/o5 assessed as calcium mobilization by FLIPR assay
In short: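 HEK cells stably coexpressing human CB2 and chimeric Gαq/o5 were seeded at 75 000 cells/well the day before and loaded with no-wash calcium dye. Mean ± SEM, ≥3 experiments in duplicate.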

Chain of Cannabinoid receptor 2 (P34972 whole entry): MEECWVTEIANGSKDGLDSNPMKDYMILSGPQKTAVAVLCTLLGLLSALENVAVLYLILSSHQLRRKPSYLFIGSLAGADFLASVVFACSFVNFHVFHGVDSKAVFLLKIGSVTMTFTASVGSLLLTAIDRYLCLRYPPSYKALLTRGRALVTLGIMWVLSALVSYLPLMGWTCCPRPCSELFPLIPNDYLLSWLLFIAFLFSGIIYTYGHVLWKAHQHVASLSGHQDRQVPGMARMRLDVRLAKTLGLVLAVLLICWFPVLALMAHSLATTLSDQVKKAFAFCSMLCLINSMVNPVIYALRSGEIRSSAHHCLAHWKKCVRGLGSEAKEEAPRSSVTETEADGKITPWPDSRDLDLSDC

Compound CN1CCCCC1Cn1cc(C(=O)c2cc([N+](=O)[O-])ccc2I)c2ccccc21 (stereo unspecified) [3-[(2-iodo-5-nitrophenyl)carbonyl]-1-[(1-methylpiperidin-2-yl)methyl]-1H-indole] has an EC50 greater than 10 µM.
